From ChEMBL document CHEMBL1139351, “Synthesis and biological evaluation of vinca alkaloids and phomopsin hybrids” (J Med Chem, 2009)
The source made the active and inactive calls. No cut-off for these calls is given here.

Assays:
KB = assay: Cytotoxicity against human KB cells after 72 hrs; format: functional, cell-based
Method in brief: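 KB human cells; growth followed for 72 h of drug exposure; IC50 taken as the concentration giving 50% growth inhibition.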

[1] = Inhibition of tubulin polymerization assessed as ratio of IC50 for compound to IC50 for vinblastin by UV spectrophotometry
Method in brief: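 Microtubular protein purified from mammalian brain. Drug added from ethanol at several concentrations to free tubulin at 0 °C, then shifted to 37 °C. Assembly followed as OD at 350 nm for 1 min. Maximum assembly rate compared with a drug-free sample, giving IC50. Ratio taken against a vinblastine IC50 measured the same day on the same tubulin preparation.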

[2] = Inhibition of tubulin polymerisation by UV spectrophotometry
Method in brief: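 Microtubular protein purified from mammalian brain. Drug in ethanol at several concentrations added to free tubulin at 0 °C, then shifted to 37 °C. Assembly followed as optical density at 350 nm for 1 min. Maximum assembly rate compared with a no-drug sample. IC50 derived from several concentrations and compared with vinblastine run the same day on the same tubulin preparation.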

[3] = biological target: Tubulin beta-5 chain (Homo sapiens) (UniProt P07437); assay: Inhibition of beta tubulin nucleotide site assessed as inhibition of displacement of cold GDP by [alpha32P]GTP at 20 uM by rapid filtration technique; design: scale not given: the % may be the effect or the level left
Sequence of Tubulin beta-5 chain (Homo sapiens) (P07437 whole entry): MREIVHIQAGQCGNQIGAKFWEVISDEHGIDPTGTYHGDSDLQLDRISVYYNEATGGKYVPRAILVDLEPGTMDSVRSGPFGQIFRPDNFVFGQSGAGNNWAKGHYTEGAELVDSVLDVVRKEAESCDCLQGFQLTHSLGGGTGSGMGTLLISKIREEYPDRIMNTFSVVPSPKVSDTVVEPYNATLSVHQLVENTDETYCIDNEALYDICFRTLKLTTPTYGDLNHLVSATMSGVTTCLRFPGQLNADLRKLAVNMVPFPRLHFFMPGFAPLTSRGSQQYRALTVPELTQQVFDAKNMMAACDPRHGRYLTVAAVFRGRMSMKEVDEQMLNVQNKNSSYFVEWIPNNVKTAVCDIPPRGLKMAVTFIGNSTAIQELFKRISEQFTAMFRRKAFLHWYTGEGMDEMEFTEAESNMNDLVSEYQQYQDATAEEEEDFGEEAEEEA

[4] = biological target: Tubulin beta-5 chain (Homo sapiens) (UniProt P07437); assay: Inhibition of beta tubulin nucleotide site assessed as inhibition of displacement of cold GDP by [alpha32P]GTP by rapid filtration technique relative to phomopsin A
[5] = biological target: Tubulin beta-5 chain (Homo sapiens) (UniProt P07437); assay: Inhibition of beta tubulin nucleotide site assessed as displacement of cold GDP by [alpha32P]GTP at 100 uM by rapid filtration technique; design: scale not given: the % may be the effect or the level left
[6] = biological target: Tubulin beta-5 chain (Homo sapiens) (UniProt P07437); assay: Inhibition of beta tubulin nucleotide site assessed as inhibition of displacement of cold GDP by [alpha32P]GTP at 40 uM by rapid filtration technique

Structure (SMILES)	IC50 (KB; Homo sapiens, KB, 72 h) [nM]	Ratio IC50 [1]	also measured
CCC1=C[C@@H]2CN(C1)Cc1c([nH]c3ccccc13)[C@@](C(=O)OC)(c1cc3c(cc1OC)N(C)[C@H]1[C@@](O)(C(=O)OC)[C@H](OC(C)=O)[C@]4(CC)C=CCN5CC[C@]31[C@@H]54)C2 (stereo in doubt; 4) [VINORELBINE]	–	–	IC50 (KB; kb): 1 nM
CCC1=C[C@@H]2C[C@](C(=O)OC)(c3cc4c(cc3OC)N(C)[C@H]3[C@@](O)(C(=O)OC)[C@H](OC(C)=O)[C@]5(CC)C=CCN6CC[C@]43[C@@H]65)c3[nH]c4ccccc4c3CC[N+](CC(=O)N3CCC[C@H]3C(=O)OC)(C1)C2	80	0.9	–
C=C(C)[C@@H]1NC(=O)[C@@H](NC)[C@@H](O)c2cc(Cl)c(O)c(c2)O[C@](C)(CC)[C@@H](C(=O)N2CC=C[C@H]2C(=O)N/C(C(=O)N/C(=C/C(=O)O)C(=O)O)=C(\C)CC)NC1=O [PHOMOPSIN A]	–	–	IC50 [2]: 560 nM; Activity [3]: Active
CCC1=C[C@@H]2C[C@](C(=O)OC)(c3cc4c(cc3OC)N(C)[C@H]3[C@@](O)(C(=O)OC)[C@H](OC(C)=O)[C@]5(CC)C=CCN6CC[C@]43[C@@H]65)c3[nH]c4ccccc4c3CC[N+](CC(=O)N3CCC[C@H]3C(=O)N[C@H](C(=O)N[C@@H](CC(=O)OCc3ccccc3)C(=O)OCc3ccccc3)[C@@H](C)CC)(C1)C2	700	1.3	Activity [4]: inactive; Activity [5]: 55%; Activity [6]: inactive; Activity [3]: inactive
CC[C@]1(O)C[C@@H]2CN(CCc3c([nH]c4ccccc34)[C@@](C(=O)OC)(c3cc4c(cc3OC)N(C)[C@H]3[C@@](O)(C(=O)OC)[C@H](OC(C)=O)[C@]5(CC)C=CCN6CC[C@]43[C@@H]65)C2)C1 [VINBLASTINE]	1	1	IC50 [2]: 2100 nM; Activity [3]: 25%
CCC1=C[C@@H]2C[C@](C(=O)OC)(c3cc4c(cc3OC)N(C)[C@H]3[C@@](O)(C(=O)OC)[C@H](OC(C)=O)[C@]5(CC)C=CCN6CC[C@]43[C@@H]65)c3[nH]c4ccccc4c3C[N+](CC(=O)N3CCC[C@H]3C(=O)N[C@H](C(=O)N[C@@H](CC(=O)OCc3ccccc3)C(=O)OCc3ccccc3)[C@@H](C)CC)(C1)C2	1300	1.8	–
CC[C@H](C)[C@H](NC(=O)[C@@H]1CCCN1C(=O)[C@H]1NC(=O)[C@H](C(C)C)NC(=O)[C@@H](NC)[C@@H](O)c2cc(Cl)c(O)c(c2)O[C@]1(C)CC)C(=O)NC(CC(=O)O)C(=O)O (mixture of isomers)	–	–	IC50 [2]: 400 nM
CCC1=C[C@@H]2C[C@](C(=O)OC)(c3cc4c(cc3OC)N(C)[C@H]3[C@@](O)(C(=O)OC)[C@H](OC(C)=O)[C@]5(CC)C=CCN6CC[C@]43[C@@H]65)c3[nH]c4ccccc4c3CC[N+](CC(=O)N3CCC[C@H]3C(=O)N[C@H](C(=O)OCc3ccccc3)[C@@H](C)CC)(C1)C2	300	1.4	–
CCC1=C[C@@H]2C[C@](C(=O)OC)(c3cc4c(cc3OC)N(C)[C@H]3[C@@](O)(C(=O)OC)[C@H](OC(C)=O)[C@]5(CC)C=CCN6CC[C@]43[C@@H]65)c3[nH]c4ccccc4c3C[N+](CC(=O)N3CCC[C@H]3C(=O)OC)(C1)C2	100	2	–
CCC1=C[C@@H]2C[C@](C(=O)OC)(c3cc4c(cc3OC)N(C)[C@H]3[C@@](O)(C(=O)OC)[C@H](OC(C)=O)[C@]5(CC)C=CCN6CC[C@]43[C@@H]65)c3[nH]c4ccccc4c3CC[N+](CC(=O)N3CCC[C@H]3C(=O)N[C@H](C(=O)N[C@@H](CC(=O)O)C(=O)O)[C@@H](C)CC)(C1)C2	100	2	–
CCC1=C[C@@H]2C[C@](C(=O)OC)(c3cc4c(cc3OC)N(C)[C@H]3[C@@](O)(C(=O)OC)[C@H](OC(C)=O)[C@]5(CC)C=CCN6CC[C@]43[C@@H]65)c3[nH]c4ccccc4c3CC[N+](CC(=O)N3CCC[C@H]3C(=O)N[C@H](C(=O)O)[C@@H](C)CC)(C1)C2	700	1.7	–
CCC1=C[C@@H]2C[C@](C(=O)OC)(c3cc4c(cc3OC)N(C)[C@H]3[C@@](O)(C(=O)OC)[C@H](OC(C)=O)[C@]5(CC)C=CCN6CC[C@]43[C@@H]65)c3[nH]c4ccccc4c3C[N+](CC(=O)N3CCC[C@H]3C(=O)N[C@H](C(=O)N[C@@H](CC(=O)O)C(=O)O)[C@@H](C)CC)(C1)C2	400	19.4	–
CCC1=C[C@@H]2C[C@](C(=O)OC)(c3cc4c(cc3OC)N(C)[C@H]3[C@@](O)(C(=O)OC)[C@H](OC(C)=O)[C@]5(CC)C=CCN6CC[C@]43[C@@H]65)c3[nH]c4ccccc4c3C[N+](CC(=O)N3CCC[C@H]3C(=O)N[C@H](C(=O)OCc3ccccc3)[C@@H](C)CC)(C1)C2	50	9.4	–
CCC1=C[C@@H]2CN(C1)Cc1c([nH]c3ccccc13)[C@@](C(=O)OC)(c1cc3c(cc1OC)N(C)[C@H]1[C@@](O)(C(=O)OC)[C@H](OC(C)=O)[C@]4(CC)C=CCN5CC[C@]31[C@@H]54)C2 (stereo in doubt; 3) [VINORELBINE]	–	–	IC50 (KB; kb): 40 nM
CCC1=C[C@@H]2C[C@](C(=O)OC)(c3cc4c(cc3OC)N(C)[C@H]3[C@@](O)(C(=O)OC)[C@H](OC(C)=O)[C@]5(CC)C=CCN6CC[C@]43[C@@H]65)c3[nH]c4ccccc4c3C[N+](CC(=O)N3CCC[C@H]3C(=O)N[C@H](C(=O)O)[C@@H](C)CC)(C1)C2	90	9.4	–
